Assay outcomes (PubChem)
Compounds with a hit are over-represented: about 1.3% of the library has one in this group of screens.
PME-1 primary: blocks human protein phosphatase methylesterase 1; inhibition, % at 5.9 µM; recombinant PME-1, FP-Rh probe fluorescence polarization; 320,000 tested, 0.53% active; Q9Y570;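 active = inhibition above the campaign mean of all compounds plus 3 SD, cut at about 26% in these data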;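 note: competitive labeling of PME-1 active site by serine hydrolase directed probe; 0% = PME-1 with DMSO and 100% = wells lacking PME-1 enzyme; inhibitors block probe labeling so polarization falls and inhibition rises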
Target sequence (Q9Y570 whole entry, looked up): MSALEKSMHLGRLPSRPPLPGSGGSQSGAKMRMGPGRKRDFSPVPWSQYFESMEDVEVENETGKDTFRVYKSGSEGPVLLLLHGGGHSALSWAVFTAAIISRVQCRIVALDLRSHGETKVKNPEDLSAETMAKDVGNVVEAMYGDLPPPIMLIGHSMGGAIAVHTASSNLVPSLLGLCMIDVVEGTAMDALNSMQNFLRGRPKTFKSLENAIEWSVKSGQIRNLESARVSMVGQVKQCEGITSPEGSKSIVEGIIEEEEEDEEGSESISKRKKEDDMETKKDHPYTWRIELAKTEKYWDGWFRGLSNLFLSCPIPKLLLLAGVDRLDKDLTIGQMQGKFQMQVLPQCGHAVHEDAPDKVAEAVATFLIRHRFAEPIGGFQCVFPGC
Fam108B inh: blocks mouse Fam108B hydrolase in RBBP9 counter-screen; recombinant Fam108B, FP-Rh probe fluorescence polarization; AID 1947; 300,000 tested, 0.33% active; inhibition, % at 9.51 µM;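 active = inhibition above the screen mean inhibition plus 3 SD, computed separately per campaign, cut at about 18% in these data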;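 note: inhibitors lower polarization as less probe binds the enzyme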
LYPLA2 inh: counter-screen for PME1 inhibitors: inhibitors of human LYPLA2. O95372. inhibition, % at 5.9 µM. 320,000 tested, 0.38% active. recombinant LYPLA2, FP-Rh probe fluorescence polarization. AID 2177;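 active = inhibition above the screen-wide mean plus 3 SD, limit set per campaign, cut at about 26% in these data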;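 note: 0% = LYPLA2 with DMSO and 100% = wells lacking LYPLA2 enzyme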
RBBP9 inhibitor: human RBBP9 hydrolase inhibition. O75884. recombinant RBBP9, FP-Rh probe fluorescence polarization. inhibition, % at 7.94 µM. AID 1515. 220,000 tested, 0.2% active;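 active = inhibition above the campaign mean of all tested compounds plus 3 SD, cut at about 14% in these data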;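 note: plate controls were DMSO wells with RBBP9 for no effect and wells lacking RBBP9 protein for full effect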
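Test system: recombinant human RBBP9; Timing: 30 min then 45 min, 25 °C; Detection: fluorescence polarization; Control set: RBBP9 with DMSO as uninhibited control, no-protein wells as full inhibition; Compound dosing: one concentration, 7.94 µM nominal, 0.794% DMSO; Probe or stimulus: FP-Rh activity-based probe, 375 nM before mixing.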
PAD4 inh: inhibitors of human PAD4; inhibition, % at 6.36 µM; AID 485272; Q9UM07; recombinant PAD4, RCA probe fluorescence polarization; 330,000 tested, 0.41% active;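 active = percent inhibition above a cutoff equal to the mean of all tested compounds plus 3 SD, cut at about 15% in these data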;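 note: 0% = PAD4 with RCA probe and DMSO and 100% = probe without PAD4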
LYPLA1 counter: blocks human lysophospholipase 1, a PME1 counter-screen. 320,000 tested, 0.16% active. inhibition, % at 5.9 µM. recombinant LYPLA1, FP-Rh probe fluorescence polarization. O75608;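 active = inhibition above the mean of all tested compounds plus 3 SD, set per campaign, cut at about 14% in these data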;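 note: inhibitors block serine hydrolase probe labeling of LYPLA1 so polarization falls; 0% = enzyme with DMSO and 100% = wells lacking LYPLA1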
PAD4 confirm: PAD4 (human) inhibition, confirmed. AID 488796. 1,200 tested, 28% active. recombinant PAD4, RCA probe fluorescence polarization. inhibition, % at 6.36 µM. shares compounds with PAD4 inh;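 active = mean inhibition across replicates above the hit cutoff set by the earlier primary screen, cut at about 15% in these data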;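 note: inhibitors block active-site labeling by the probe so polarization falls; 0% = PAD4 with probe and DMSO and 100% = probe without PAD4 enzyme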
* hit, by the source's call; . = not tested or not shown.

SMILES	PME-1 primary	Fam108B inh	LYPLA2 inh	RBBP9 inhibitor	PAD4 inh	LYPLA1 counter	PAD4 confirm
O=C(CSCc1ccccc1Br)N/N=C/c1ccccc1C(=O)O	-1.1	-0.1	-1.4	-5.4	4.6	-1.0	.
O=C(NCC(=O)N(c1ccccc1)C(C(=O)NC1CCCC1)c1ccncc1)c1cccs1 (stereo not drawn)	-0.3	2.4	4.3	.	-0.1	1.1	.
CC(=O)N(c1ccc2oc(=O)sc2c1)S(=O)(=O)c1ccc(C(=O)O)cc1	3.9	1.6	-3.6	.	12.4	-2.5	.
O=c1[nH]c(Nc2ccccc2)cc2cc(Br)ccc12	18.2	15.7	5.6	.	64.0*	-3.5	-6.2
OC(CSc1ccc(F)cc1)CN1CCN(c2ccccc2)CC1 (stereo not drawn)	-0.2	3.0	11.8	4.7	3.1	1.7	.
CC(=O)Nc1nc(-c2cccs2)cs1	0.8	-6.4	3.4	-6.8	8.7	-0.5	.
NC(=O)c1nsc(C(=O)N(Cc2ccco2)C(C(=O)NCc2ccc(F)cc2)c2ccc(O)cc2)c1N (stereo not drawn)	4.3	-3.2	-2.0	.	2.2	-1.7	.
COc1cc(/C=N/Nc2nncn2N)ccc1OCc1c(C)no[n+]1[O-]	5.4	1.4	1.8	8.8	45.4*	1.2	-9.4
CCOC(=O)C1CCN(c2nc3ccccc3nc2C(C#N)C(=O)OC(C)C)CC1 (stereo not drawn)	-8.6	-2.0	3.0	4.9	16.7*	1.5	-12.6
COC(=O)c1cc(NC(=O)CSC2=NCCS2)cc(C(=O)OC)c1	-3.8	-0.8	6.2	-1.1	18.0*	-1.9	15.4*
CCOc1ccc(NC(=O)CSc2nncc(=O)n2N)cc1	-1.0	-3.2	-4.2	.	15.2*	0.5	6.8
O=C(CSc1nnc(C2CC2)n1-c1ccccc1)NCCc1ccccc1	0.4	2.1	2.7	-6.2	-3.1	3.7	.
CC(=O)COc1ccc2c(C)c(-c3ccccc3)c(=O)oc2c1	0.2	1.1	5.0	-5.9	22.9*	3.9	-4.2
CCC(=O)N(Cc1cc(=O)[nH]c2ccccc12)c1ccccc1	2.0	3.5	-1.9	-8.9	21.2*	-1.0	21.9*
C[C@H](N)c1nnc(SCC(=O)c2ccc(Cl)cc2)o1	8.6	-2.6	-1.4	-7.2	-5.1	1.0	.
COc1cc(-c2nc3c4ccccc4nc(=S)n3[nH]2)cc(OC)c1OC	26.1	4.2	1.6	.	16.2*	-1.3	24.7*
C#CCOCCOCCOCCNc1nc(N2CCN(C(=O)[C@H](CCC(=O)O)n3cc(C(N)[C@H](C)CC)nn3)CC2)nc(N2CCN(C(=O)[C@H](Cc3cc4ccccc4[nH]3)n3cc(C(N)[C@H](C)CC)nn3)CC2)n1 (stereo partly drawn)	-1.6	2.8	2.1	0.7	26.8*	-0.1	10.3
CC(=O)Nc1cccc(O)c1	-8.1	.	0.9	.	-2.5	1.9	.
O=C(/C=C/c1ccco1)NC(=S)Nc1ccc(Cl)cn1	-9.1	-1.2	-0.8	2.7	-3.7	0.3	.
N=c1c(C(=O)NCCN2CCOCC2)cc2c(=O)n3ccccc3nc2n1CCCN1CCOCC1	3.7	0.7	-5.4	.	-2.7	-8.8	.
CN(C(=O)c1ccc(NC(=O)Cc2cccc(NC(=O)C3CCCN(C(=O)C4CCCCC4)C3)c2)cc1)C1CCCC1 (stereo not drawn)	3.9	.	0.8	.	-2.7	-1.3	.
C[C@H](NC(=O)OC(C)(C)C)c1nnc(SCC(=O)Nc2cccc(Cl)c2)o1	3.7	-1.4	-1.0	.	-0.5	-3.5	.
Cc1cc(C)n(-c2ccc(C(=O)OCC(=O)N3CCN(c4ccccc4)CC3)cc2)n1	.	.	.	.	-2.8	.	.
CC1CCCN(C(=O)C(=O)c2cn(CC(=O)N3CCCCCC3)c3ccccc23)C1 (stereo not drawn)	6.1	-3.6	-1.9	.	-3.0	-0.3	.
O=C(N/N=C/c1cn(-c2cccs2)nc1-c1ccccc1)c1ccccc1O	-30.2	-37.3	-41.9	-10.0	27.2*	-35.1	-2.8
CCOC(=O)COc1cnc2ccccc2n1	-1.6	0.4	8.3	-2.8	-0.7	4.8	.
O=C1C=C(O)c2cccc(O)c2C1=O	14.3	2.8	8.5	.	16.0*	-0.4	4.5
